# Measured values published in article PMC7380323 (ACS chemical neuroscience, 2020).
# Where two headings read alike, the source gives them in different places.
# Legend:
# [1] = tested on: Mouse microglia; assay type: cell-based
# [2] = tested on: immortalized human microglia cells; experiment: Automated patch clamp, GABA current response in immortalized human microglia; assay type: cell-based
# [3] = tested on: HMC3 human microglia cells; assay type: cell-based; conditions: −80 mV
# [4] = tested on: immortalized mouse microglia cells; experiment: Automated patch clamp, GABA current response in immortalized mouse microglia; assay type: cell-based
# [5] = tested on: Mouse microglia; experiment: Cell viability; assay type: cell-based; conditions: for Cell viability (%) Mouse microglia 50 μM: CellTiter-Glo
# [6] = tested on: RAW macrophages; experiment: Cell viability; assay type: cell-based, mouse; conditions: CellTiter-Glo
# [7] = tested on: RAW macrophages; experiment: Inhibition of NO production; assay type: cell-based, mouse; conditions: 24 h, IFNγ/LPS activated, 1 μM GABA
# Summary of the method: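 RAW264.7 murine macrophages were grown in DMEM/high glucose with 10% heat-inactivated FBS, penicillin/streptomycin and Normocin at 37°C and 5% CO2, and passaged by scraping. […] After about 24 h at 37°C, nitrite in the supernatant was measured by Griess assay (absorbance 530 nm).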
# [8] = tested on: κ-opioid receptor; conditions: cited from earlier work
# [9] = tested on: Swiss Webster mice; experiment: Rotarod test; assay type: in vivo, mouse; conditions: 5 mg/kg
# [10] = tested on: Swiss Webster mice; experiment: Formalin test; assay type: in vivo, mouse; conditions: 30 mg/kg orally
# Summary of the method: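 Test compounds given orally four days before 2% formalin was injected into the right hind paw of Swiss Webster mice.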
molecule,measurement,setting,value
"NCCCC(=O)O [GABA, γ-aminobutyric acid]",secreted NO levels of activated microglia,"[1]; 1 μM, Griess assay after 14 h",no effect
same,maximum current response for 1 mM GABA,[2],1245 pA
same,maximum negative current response for 1 mM GABA,[3],746 pA
same,maximum current response for 1 mM GABA,[4],1514 pA
C#Cc1ccc2c(c1)C(c1ccccn1)=NCc1c(-c3cnco3)ncn1-2 [KRM-II-81],Inhibition of NO production (%) Mouse microglia 50 μM,[1],0 ± 1%
same,Cell viability (%) Mouse microglia 50 μM,[5],100 ± 5%
C#Cc1ccc2c(c1)C(c1ccccc1F)=N[C@H](C)c1c(C(=O)NC)ncn1-2 [MP-III-022],Inhibition of NO production (%) Mouse microglia 10 μM,[1],36 ± 6%
same,Inhibition of NO production (%) Mouse microglia 50 μM,[1],60 ± 12%
same,Cell viability (%) Mouse microglia 50 μM,[5],86 ± 2%
same,Cell viability (%) RAW macrophages 50 μM,[6],100 ± 11%
same,Inhibition of NO production (%) RAW macrophages 10 μM,[7]; 10 μM,9 ± 5%
same,Inhibition of NO production (%) RAW macrophages 50 μM,[7]; 50 μM,51 ± 7%
CN1CCc2cc3c(cc2[C@H]1[C@@H]1OC(=O)c2c1ccc1c2OCO1)OCO3 [bicuculline],reversal of the NO effect of 50 μM MP-IV-010 by antagonist,"[1]; antagonist 100 μM, with GABA, 14 h",did not reverse
CNC1=Nc2ccc(Cl)cc2C(c2ccccc2)=[N+]([O-])C1 [chlordiazepoxide],affinity for the κ-opioid receptor (in words),[8],micromolar affinities
C[C@@H]1C[C@H]2[C@@H]3CCC4=CC(=O)C=C[C@]4(C)[C@@]3(F)[C@@H](O)C[C@]2(C)[C@@]1(O)C(=O)CO [dexamethasone],NO production of activated microglia,"[1]; 100 nM, Griess assay after 14 h",reduced NO production
same,cytotoxicity / cell viability in the antagonist experiments (CellTiter-Glo),"[5]; activated mouse microglia, concentrations as in the NO experiments",without cell toxicity
CN1C(=O)CN=C(c2ccccc2)c2cc(Cl)ccc21 [diazepam],affinity for the κ-opioid receptor (in words),[8],micromolar affinities
same,sedation on the rotarod,[9],sedating
CCOC(=O)c1ncn2c1CN(C)C(=O)c1cc(F)ccc1-2 [flumazenil],reversal of the NO effect of 50 μM MP-IV-010 by antagonist,[1],did not reverse
CC(C(=O)O)c1cccc(C(=O)c2ccccc2)c1 (stereo not drawn) [ketoprofen],antinociceptive effect in the formalin test compared with GL-IV-03 10 mg/kg,[10],similar
Cc1ncc2n1-c1ccc(Cl)cc1C(c1ccccc1F)=NC2 [midazolam],affinity for the κ-opioid receptor (in words),[8],micromolar affinities
Oc1ccc2c3c1O[C@H]1c4[nH]c5c(c4C[C@@]4(O)[C@@H](C2)N(CC2CC2)CC[C@]314)C[C@@]1(O)[C@H]2Cc3ccc(O)c4c3[C@@]1(CCN2CC1CC1)[C@H]5O4 [norbinaltorphimine],reversal of the NO effect of 50 μM MP-IV-010 by antagonist,"[1]; antagonist 30 μM, 14 h",reversed
SM-21,reversal of the NO effect of 50 μM MP-IV-010 by antagonist,"[1]; antagonist 30 μM, 14 h",no reversal
picrotoxin,reversal of the NO effect of 50 μM MP-IV-010 by antagonist,"[1]; antagonist 50 μM, with GABA, 14 h",did not reverse
